Laboratory results taken from ChEMBL document CHEMBL1828560, “Design, synthesis and biological study of pinacolyl boronate-substituted stilbenes as novel lipogenic inhibitors” (Bioorg Med Chem Lett, 2011).
Calls of active or inactive are those of the source. No cut-off for these calls is given here.

How the values were obtained:
HepG2 [1] = assay: Inhibition of FAS gene expression in human HepG2 cells at 30 uM after 6 hrs by quantitative RT-PCR; format: functional, cell-based
Summary of the method: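 HepG2 cells grown at 37°C, 5% CO2 in DMEM with 10% FBS, penicillin-streptomycin and 20mM glutamine; compounds at 30μM for 6 hours. Total RNA extracted with Trizol; 2 μg reverse-transcribed to cDNA; FAS transcript quantified by real-time qPCR with cyclophilin B as invariant control. Three independent samples averaged; compared with DMSO.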

HepG2 [2] = assay: Cytotoxicity against human HepG2 cells; format: cell-based
FaO [3] = assay: Inhibition of lipogenesis in rat FaO cells assessed as decrease in synthesis rate of palmitate at 20 uM after 12 hrs by deuterium enrichment-GC/MS method in presence of 100 nM insulin; format: functional, cell-based
Summary of the method: (§1)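 Rat hepatoma FAO cells, maintained in DMEM with 10% FBS, treated at 20μM for 12 hours with 100 nM insulin. Cells cultured in DMEM containing 10% 2H2O for 18 hours; deuterium incorporation into palmitate or cholesterol measured by GC/MS to give synthesis rate. Averages of three independent samples vs DMSO.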

HepG2 [4] = assay: Inhibition of HMGCR gene expression in human HepG2 cells after 6 hrs by measuring mRNA level of HMGCR using quantitative RT-PCR; format: functional, cell-based
Summary of the method: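 HepG2 cells cultured in DMEM plus 10% FBS, penicillin-streptomycin, 20mM glutamine (37°C, 5% CO2), exposed to a series of concentrations for 6 hours. HMGCR mRNA measured by qRT-PCR: Trizol RNA extraction, 2 μg RNA converted to cDNA, real-time PCR normalized to cyclophilin B.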

FaO [5] = assay: Inhibition of cholesterol biosynthesis in rat FaO cells at 20 uM after 12 hrs by deuterium enrichment-GC/MS method in presence of 100 nM insulin; format: functional, cell-based; summary of the method: as §1
Mus musculus = species: Mus musculus; assay: Toxicity in mouse; format: organism-based; conditions: in vivo

SMILES	inhibition (HepG2 [1])	Activity (HepG2 [2])	inhibition (FaO [3])	inhibition (HepG2 [4])	inhibition (FaO [5])	Activity (Mus musculus)
CC1(C)OB(c2ccc(C=Cc3ccc(O)cc3)cc2)OC1(C)C (mixture of isomers)	Active	Non-toxic	Active	Dose-dependent effect	Active	Non-toxic
COc1ccc(C=Cc2ccc(B3OC(C)(C)C(C)(C)O3)cc2)cc1 (mixture of isomers)	inactive			inactive		
CC1(C)OB(c2ccc(C=Cc3cc(Cl)cc(Cl)c3)cc2)OC1(C)C (mixture of isomers)	Active	Non-toxic				
